Laboratory results as given in ChEMBL document CHEMBL4261575, “Structure-guided approach identifies a novel class of HIV-1 ribonuclease H inhibitors: binding mode insights through magnesium complexation and site-directed mutagenesis studies” (Medchemcomm, 2018).
Calls of active or inactive are those of the source. No cut-off for these calls is given here.

Key:
[1] = Binding affinity to Mg2+ at 3 x 10^-5 M to 8 x 10^-5 M by UV-Vis spectrophotometric method
Procedure, shortened: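 UV-vis spectrophotometric titration of the compound in absolute ethanol with MgCl2, read in a quartz cuvette with a 1 cm path. MgCl2 was diluted in absolute ethanol to 13 stock solutions spanning 4 10–5 to 0.2 M (stock concentrations). Spectra were recorded across increasing Mg2+ levels, and isosbestic points were used to judge complexation equilibria. Each experiment was done in triplicate.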

[2] = molecular target: Human immunodeficiency virus type 1 reverse transcriptase (Human immunodeficiency virus 1, UniProt Q72547); assay: Inhibition of HIV1 reverse transcriptase RNase H activity using 18-nucleotide 3'-fluorescein-labeled RNA/5'-[…]-labeled DNA hybrid as substrate after 1 hr by fluorescence assay
Procedure, shortened: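 Polymerase-independent RNase H assay with 20 ng wild-type RT in 50 mM Tris-HCl pH 7.8, 6 mM MgCl2, 1 mM DTT and 80 mM KCl. Substrate was 0.25 μM RNA/DNA hybrid with a fluorescein-labelled RNA and a dabcyl-labelled DNA. Inhibitor was diluted in water over increasing concentrations. Incubation 1 h at 37 °C, stopped with EDTA, read at 490/528 nm. IC50 was averaged over three independent experiments.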

[3] = molecular target: Human immunodeficiency virus type 1 reverse transcriptase (Human immunodeficiency virus 1) (UniProt Q72547); assay: Inhibition of HIV1 reverse transcriptase RNase H activity using 18-nucleotide 3'-fluorescein-labeled RNA/5'-[…]-labeled DNA hybrid as substrate assessed as remaining activity at 100 uM after 1 hr by fluorescence assay relative to control
Procedure, shortened: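 Wild-type RT (20 ng) RNase H reaction in Tris-HCl pH 7.8 buffer with 6 mM MgCl2, 1 mM DTT and 80 mM KCl. Substrate was 0.25 μM fluorescein/dabcyl RNA/DNA hybrid, with compound at 100 μM. Incubation 1 h at 37 °C, EDTA stop, fluorescence at 490/528 nm. Activity is given as percentage of control.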

[4] = molecular target: Human immunodeficiency virus type 1 reverse transcriptase (Human immunodeficiency virus 1, UniProt Q72547, R557A); assay: Inhibition of HIV1 group M subtype B reverse transcriptase p66 R557A mutant RNase H activity using 18-nucleotide 3'-fluorescein-labeled RNA/5'-[…]-labeled DNA hybrid as substrate after 1 hr by fluorescence assay; set-up: species or system HIV-1 group M
Procedure, shortened: (§1)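 Mutations were introduced into the p66 subunit of subtype B RT. Enzyme amounts were set within the linear range: R448A 37.5 ng, N474A 62.5 ng, A502F 100 ng, R557A 75 ng. Buffer was 50 mM Tris-HCl pH 7.8, 6 mM MgCl2, 1 mM DTT, 80 mM KCl, with 0.25 μM fluorescein/dabcyl hybrid and water-diluted inhibitor. Incubation 1 h at 37 °C, EDTA stop, read at 490/528 nm.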

[5] = molecular target: Human immunodeficiency virus type 1 reverse transcriptase (Human immunodeficiency virus 1, UniProt Q72547, N474A); assay: Inhibition of HIV1 group M subtype B reverse transcriptase p66 N474A mutant RNase H activity using 18-nucleotide 3'-fluorescein-labeled RNA/5'-[…]-labeled DNA hybrid as substrate after 1 hr by fluorescence assay; set-up: species or system HIV-1 group M; procedure, shortened: as §1
[6] = Selectivity ratio of IC50 for HIV1 group M subtype B reverse transcriptase p66 R557A mutant RNase H activity to IC50 for HIV1 reverse transcriptase RNase H activity
[7] = molecular target: Human immunodeficiency virus type 1 reverse transcriptase (Human immunodeficiency virus 1, UniProt Q72547, A502F); assay: Inhibition of HIV1 group M subtype B reverse transcriptase p66 A502F mutant RNase H activity using 18-nucleotide 3'-fluorescein-labeled RNA/5'-[…]-labeled DNA hybrid as substrate after 1 hr by fluorescence assay; set-up: species or system HIV-1 group M; procedure, shortened: as §1
[8] = molecular target: Human immunodeficiency virus type 1 reverse transcriptase (Human immunodeficiency virus 1, UniProt Q72547, R448A); assay: Inhibition of HIV1 group M subtype B reverse transcriptase p66 R448A mutant RNase H activity using 18-nucleotide 3'-fluorescein-labeled RNA/5'-[…]-labeled DNA hybrid as substrate after 1 hr by fluorescence assay; set-up: species or system HIV-1 group M; procedure, shortened: as §1
[9] = Selectivity ratio of IC50 for HIV1 group M subtype B reverse transcriptase p66 R448A mutant RNase H activity to IC50 for HIV1 reverse transcriptase RNase H activity
[10] = Selectivity ratio of IC50 for HIV1 group M subtype B reverse transcriptase p66 A502F mutant RNase H activity to IC50 for HIV1 reverse transcriptase RNase H activity
[11] = Selectivity ratio of IC50 for HIV1 group M subtype B reverse transcriptase p66 N474A mutant RNase H activity to IC50 for HIV1 reverse transcriptase RNase H activity
[12] = tested on: Human immunodeficiency virus 1; assay: Antiviral activity against HIV1 assessed as inhibition of viral replication at 40 uM by cell-based assay; assay type: functional, organism-based

SMILES	IC50 [2]	Activity [3]	also measured
Cc1cc(/C=C2\NC(=O)NC2=O)c(C)n1-c1ccc(OCc2ccc(Cl)cc2Cl)cc1	8.73 µM	–	Activity [1]: inactive
O=C(OCCOCn1cc(Br)c(=O)[nH]c1=O)c1ccccc1	> 100 µM	69.1%	–
CCOC(=O)C12CC(OC3CCCCC3)C1(c1ccccc1)NC(=O)C2=O (centres undefined)	> 100 µM	80.4%	–
O=C1Nc2ccccc2/C1=N\NC(=O)c1ccc(O)cc1O	36.4 µM	–	–
O=C(O)CCCC(=O)NC1CCCCCCC1	> 100 µM	76.3%	–
CC(=O)c1cc2c(cc1NC(=O)CCC(=O)O)OCO2	> 100 µM	89.5%	–
Cc1ccc(C2NC(=O)C(O)=C2C(=O)c2cccs2)cc1 (centres undefined)	> 100 µM	81.8%	–
CCOc1cc(/C=C2\NC(=O)NC2=O)c(Cl)cc1OC	> 100 µM	70%	–
CCCCC(CC)CN1C(=O)C(O)=C(C(C)=O)C1c1ccco1 (centres undefined)	> 100 µM	77.5%	–
CCN1C(=O)/C(=C/c2ccc(O)c([N+](=O)[O-])c2)SC1=S	> 100 µM	65.5%	–
COc1ccccc1/C=C/CN1CCNC(=O)C1CC(=O)O (centres undefined)	> 100 µM	83.7%	–
O=C(N/N=C\c1cc([N+](=O)[O-])c(O)cc1O)c1ccccc1O	49.9 µM	–	–
COc1cc(NC(=O)C2CC(=O)N=C(N)S2)cc(OC)c1 (centres undefined)	> 100 µM	74.5%	–
Cc1ccc(C2CC2C(=O)NN)cc1 (centres undefined)	> 100 µM	83.5%	–
NNC(=O)c1cccc(Cn2cc(Br)c([N+](=O)[O-])n2)c1	> 100 µM	94.6%	–
Cc1cc(/C=C2\NC(=O)NC2=O)cc(C)c1OCc1cccc([N+](=O)[O-])c1	17.8 µM	–	–
O=C(O)C1Sc2[nH]c(=O)sc2C2c3ccccc3OC(=O)C12 (centres undefined)	> 100 µM	80%	–
O=C(O)COc1ccc(/C=C2\NC(=O)NC2=O)cc1I	> 100 µM	67.5%	–
Cc1nc(N)sc1C(=O)N/N=C\c1ccc(O)c([N+](=O)[O-])c1	> 100 µM	55%	–
CC1=C(C(=O)O)N2C(=O)C(NC(=O)c3ccn(C)n3)C2SC1 (centres undefined)	> 100 µM	80%	–
CCCc1cc2c(cc1/C=C1\NC(=O)NC1=O)OCO2	91.6 µM	–	–
CCC(C)Oc1ccc(/C=C2\NC(=O)NC2=O)cc1 (centres undefined)	52.8 µM	–	–

SMILES	IC50 [2]	Activity [3]	also measured
CSCCC(NS(=O)(=O)c1ccc2c(c1)NC(=O)C(C)O2)C(=O)O (centres undefined)	> 100 µM	80.2%	–
CCOc1ccc(/C=C2\NC(=O)NC2=O)c(Cl)c1OC	84.2 µM	–	–
Cc1cccc(OCC(=O)NC(Cc2ccccc2)C(=O)O)c1 (centres undefined)	> 100 µM	87.2%	–
CC(Oc1ccc(C(C)(C)C)cc1)C(=O)NN (centres undefined)	> 100 µM	70.4%	–
CCc1nnc(NC(=O)C(=O)NCCOC(=O)c2ccccc2)s1	> 100 µM	77.9%	–
O=C1NC(=O)/C(=C/c2ccc(Cl)c(Cl)c2)S1	> 100 µM	80.5%	–
O=C(CSc1nc2ccccc2o1)Nc1ncn[nH]1	> 100 µM	82.7%	–
O=C(O)CC1CSc2ccccc2NC1=O (centres undefined)	> 100 µM	76.5%	–
CCCOC(=O)CNc1n[nH]c(=O)[nH]c1=O	> 100 µM	89.1%	–
CC(C)c1ccc(O)c(=O)c(O)c1 [BETA-THUJAPLICINOL]	–	–	IC50 [4]: 0.21 µM; IC50 [5]: 0.1 µM; Ratio IC50 [6]: 1.05; IC50 [7]: 0.17 µM; IC50 [8]: 0.14 µM; Ratio IC50 [9]: 0.7; Ratio IC50 [10]: 0.85; Ratio IC50 [11]: 0.5
COC(=O)c1c(-c2cccs2)csc1NC(=O)C1CC=CCC1C(=O)O (centres undefined)	> 100 µM	93%	–
NC(=O)N(CCC(=O)O)c1ccc(Br)cc1	> 100 µM	84.5%	–
Cc1cc(/C=C2\SC(=N)NC2=O)c(C)n1-c1ccc(Cl)cc1	16.1 µM	–	Activity [1]: inactive
CCOc1cccc(/C=C2\SC(=O)NC2=O)c1O	> 100 µM	60%	–
COc1ccccc1NC(=O)C1CCCCC1(C)C(=O)O (centres undefined)	61.2 µM	–	–
COc1cc(/C=N/NC(=O)COc2cccc(C)c2)c(O)c([N+](=O)[O-])c1	> 100 µM	59.4%	–
CCOc1ccc(/C=C2\SC(=O)NC2=O)cc1OCc1ccc(Cl)c(Cl)c1	5.17 µM	–	IC50 [4]: 12.5 µM; IC50 [5]: > 300 µM; Ratio IC50 [6]: 2.5; IC50 [7]: 26.7 µM; inhibition [12]: inactive; IC50 [8]: 7.01 µM; Ratio IC50 [9]: 1.4; Ratio IC50 [10]: 5.3; Ratio IC50 [11]: > 59; Activity [1]: inactive
Cc1cc(/C=C2\SC(N)=NC2=O)c(C)n1-c1ccc(F)cc1	12.3 µM	–	Activity [1]: inactive
NNC(=O)C12CC3CC(C1)CC(n1cnc(Cl)n1)(C3)C2	> 100 µM	73.4%	–
C[S+]([O-])CCC(NS(=O)(=O)c1ccccc1)C(=O)O (centres undefined)	> 100 µM	86%	–
COc1cccc(/C=C2\NC(=O)NC2=O)c1-c1ccc(OC(=O)Nc2ccccc2)cc1	28.1 µM	–	–
COc1cc(N2CCCC2)c(OC)cc1/C=C1/NC(=O)NC1=O	9.35 µM	–	IC50 [4]: 20.5 µM; IC50 [5]: > 300 µM; Ratio IC50 [6]: 2.2; IC50 [7]: 32.5 µM; inhibition [12]: inactive; IC50 [8]: 11 µM; Ratio IC50 [9]: 1.2; Ratio IC50 [10]: 3.5; Ratio IC50 [11]: > 32; Activity [1]: Active
